Assay results taken from ChEMBL document CHEMBL2331166, “Antiproliferative withanolides from Datura wrightii” (J Nat Prod, 2013).
pIC50: −log10 of the molar value. Activity calls are given as the source filed them. The calls are words filed in the database; no cut-off is given here.

Legend:
[1] = test system: MRC5; experiment: Selectivity index, ratio of IC50 for human MRC5 cells to IC50 for human U87 cells; type: functional
Outline: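 MTS viability assay. MRC-5 fibroblasts and U87 glioblastoma cells were seeded at 2,500 cells/well and left about 6 h. Drug-containing media at a range of concentrations was then added, with 72 h further incubation at 37 °C in 5% CO2. Absorbance was read at 490 nm, in triplicate on two occasions. IC50s came from sigmoidal dose-response fits, and the index is the MRC-5/U87 IC50 ratio.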

[2] = test system: MRC5; experiment: Cytotoxicity against human MRC5 cells after 72 hrs by MTS assay; type: cell-based; conditions: MRC5, 72 h
[3] = test system: U-251; experiment: Cytotoxicity against human U251 cells after 72 hrs by MTS assay; type: functional, cell-based; conditions: U-251, 72 h
Outline: (§1)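 Monolayer cultures kept at 37 °C, 5% CO2, humidified, grown to 75–90% confluence; U87 and U251 maintained in DMEM with 10% FBS. Seeded at 2,500 cells/well and left about 6 h, then drug-containing medium added at various concentrations for 72 h. Viable cells read by MTS colorimetry at 490 nm. Triplicate, two separate occasions; IC50 from best-fit sigmoidal dose–response curves.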

[4] = Cytotoxicity against human MDA1986 cells after 72 hrs by MTS assay; type: functional, cell-based; conditions: MDA1986, 72 h; outline: as §1
[5] = Cytotoxicity against human U87 cells after 72 hrs by MTS assay; type: functional, cell-based, U-87MG ATCC; conditions: U-87 MG; outline: as §1
[6] = test system: U-251; experiment: Increase in HSP70 expression in human U251 cells at 5 uM incubated for 24 hrs in presence of N-acetylcysteine by Western blotting method; type: functional, cell-based
[7] = test system: U-251; experiment: Increase in HSP32 expression in human U251 cells incubated for 24 hrs in presence of N-acetylcysteine by Western blotting method; type: functional, cell-based
[8] = test system: U-251; experiment: Increase in HSP32 expression in human U251 cells incubated for 24 hrs by Western blotting method; type: functional, cell-based
Outline: (§2)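 U251 glioblastoma cells plated to stay subconfluent at harvest, grown overnight, then exposed to 0, 0.1, 0.5, 1 and 5 μM of each withanolide for 24 h. Lysates quantified, run on SDS-PAGE, transferred to nitrocellulose and immunoblotted for total HSP32 and HSP70. β-actin served as the loading control.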

[9] = test system: U-251; experiment: Increase in HSP70 expression in human U251 cells at 5 uM incubated for 24 hrs by Western blotting method; type: functional, cell-based; outline: as §2

Compound	Ratio IC50 [1]	pIC50 [2]	pIC50 [3]	pIC50 [4]	pIC50 [5]	Activity [6]	Activity [7]	Activity [8]	Activity [9]
CC1=C(CO)C(=O)O[C@@H]([C@@H](C)[C@H]2CC[C@H]3[C@@H]4C[C@H]5O[C@]56[C@@H](O)C=CC(=O)[C@]6(C)[C@H]4CC[C@]23C)C1 [WITHAFERIN A]	0.19	6.70	6.16	6.10	5.96				
C=C1C(=O)O[C@@H]2C[C@]1(C)OC[C@H]2[C@H]1CC[C@H]2[C@@H]3C[C@H]4O[C@]45CC=CC(=O)[C@]5(C)[C@H]3CC[C@]12C [WITHAMETELIN F]	6	5.48	5.85	5.82	6.25	inactive	inactive	Dose-dependent effect	Active
C=C1C(=O)O[C@@H]2C[C@]1(C)OC[C@H]2[C@H]1CC[C@H]2[C@@H]3CC=C4CC=CC(=O)[C@]4(C)[C@H]3C[C@@H](O)[C@]12C [WITHAMETELIN L]	7.4	5.38	5.89	5.64	6.24	inactive	inactive	Dose-dependent effect	Active
C=C1C(=O)O[C@@H]2C[C@]1(C)OC[C@H]2[C@H]1CC[C@H]2[C@@H]3C[C@@H](O)[C@@]4(O)CC=CC(=O)[C@]4(C)[C@H]3CC[C@]12C [WITHAMETELIN O]	4.1	5.34	5.55	5.52	5.96		inactive	Dose-dependent effect	
C=C1C(=O)O[C@@H]2C[C@]1(C)OC[C@H]2[C@H]1CC[C@H]2[C@@H]3CC=C4CC=CC(=O)[C@]4(C)[C@H]3CC[C@]12C [WITHAMETELIN]	5.1	5.29	5.66	5.57	6.00	inactive	inactive	Dose-dependent effect	Active
C=C1C(=O)O[C@@H]2C[C@@]1(C)OC[C@H]2[C@H]1CC[C@H]2[C@@H]3C[C@@H](O)[C@@]45C[C@H]4CC(=O)[C@]5(C)[C@H]3CC[C@]12C [WITHAWRIGHTOLIDE]	3.8	5.25	5.44	5.51	5.82		inactive	Dose-dependent effect	
